Results as given in ChEMBL document CHEMBL5346918, “Design, synthesis and biological evaluation of Nucleosidic CD99 inhibitors that selectively reduce Ewing sarcoma viability” (Eur J Med Chem, 2023).
The source made the active and inactive calls. The calls are words filed in the database; no cut-off is given here.

Tests used:
[1] = Cytotoxicity against human A4573 cells assessed as reduction in cell viability incubated for 48 hrs by CellTiter-Blue reagent based […] assay; type: functional; conditions: A4573, 48 h
Outline: (§1)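 Cells seeded and grown to 60–80% confluency (usually 18–24 h), then treated 48 h with a range of concentrations prepared in each line's medium. CellTiter-Blue reagent added at the end of treatment and incubated 3–5 h at 37 °C, 5% CO₂. Fluorescence read at 560 nm excitation and 590 nm emission. IC50 from nonlinear regression, log(inhibitor) vs. normalized response.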

TC-32 [2] = experiment: Cytotoxicity against human TC-32 cells assessed as reduction in cell viability incubated for 48 hrs by CellTiter-Blue reagent based […] assay; type: functional; conditions: TC-32, 48 h; outline: as §1
[3] = Cytotoxicity against human TC71 cells assessed as reduction in cell viability incubated for 48 hrs by CellTiter-Blue reagent based […] assay; type: functional; conditions: TC-71, 48 h; outline: as §1
SAOS-2 = experiment: Cytotoxicity against human SAOS-2 cells assessed as reduction in cell viability incubated for 48 hrs by CellTiter-Blue reagent based […] assay; type: functional; conditions: SAOS-2, 48 h; outline: as §1
U2OS [4] = experiment: Cytotoxicity against human U2OS cells assessed as reduction in cell viability incubated for 48 hrs by CellTiter-Blue reagent based […] assay; type: functional; outline: as §1
[5] = Cytotoxicity against human COG-E-352 cells assessed as reduction in cell viability incubated for 48 hrs by CellTiter-Blue reagent based […] assay; type: functional; conditions: COG-E-352, 48 h
Outline: (§2)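 Cells grown in their own media at 37 °C, 5% CO2, mycoplasma-tested. At 60–80% confluency, treated 48 h with a range of concentrations made in medium. CellTiter-Blue added for 3–5 h at 37 °C, fluorescence read at ex 560/em 590 nm. IC50 from nonlinear regression (log(inhibitor) vs normalized response); mean ± SD of duplicate or triplicate determinations.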

[6] = Cytotoxicity against human MHH-ES cells assessed as reduction in cell viability incubated for 48 hrs by CellTiter-Blue reagent based […] assay; type: functional
[7] = Cytotoxicity against human SK-ES cells assessed as reduction in cell viability incubated for 48 hrs by CellTiter-Blue reagent based […] assay; type: functional; outline: as §2
[8] = Cytotoxicity against human STA-ET-7.2 cells assessed as reduction in cell viability incubated for 48 hrs by CellTiter-Blue reagent based […] assay; type: functional; conditions: STA-ET-7.2, 48 h
RD = experiment: Cytotoxicity against human RD cells assessed as reduction in cell viability incubated for 48 hrs by CellTiter-Blue reagent based […] assay; type: functional; outline: as §2
SJRH30 = experiment: Cytotoxicity against human Rh30 cells assessed as reduction in cell viability incubated for 48 hrs by CellTiter-Blue reagent based […] assay; type: functional; conditions: SJRH30, 48 h
143B = experiment: Cytotoxicity against human 143B cells assessed as reduction in cell viability incubated for 48 hrs by CellTiter-Blue reagent based […] assay; type: functional; outline: as §2
HOS = experiment: Cytotoxicity against human HOS cells assessed as reduction in cell viability incubated for 48 hrs by CellTiter-Blue reagent based […]; type: functional; outline: as §2
[9] = Cytotoxicity against human MG-63.3 cells assessed as reduction in cell viability incubated for 48 hrs by CellTiter-Blue reagent based […] assay; type: functional; conditions: MG-63.3, 48 h; outline: as §2
A 172 = experiment: Cytotoxicity against human A-172 cells assessed as reduction in cell viability incubated for 48 hrs by CellTiter-Blue reagent based […] assay; type: functional; conditions: A 172, 48 h; outline: as §2
U-87 MG = experiment: Cytotoxicity against human U-87 MG cells assessed as reduction in cell viability incubated for 48 hrs by CellTiter-Blue reagent based […] assay; type: functional, U-87MG ATCC; outline: as §2
A549 = experiment: Cytotoxicity against human A549 cells assessed as reduction in cell viability incubated for 48 hrs by CellTiter-Blue reagent based […] assay; type: functional; conditions: A549, 48 h
[10] = Cytotoxicity against human HEK293 cells assessed as reduction in cell viability incubated for 48 hrs by CellTiter-Blue reagent based […] assay; type: toxicity; outline: as §2
HeLa = experiment: Cytotoxicity against human HeLa cells assessed as reduction in cell viability incubated for 48 hrs by CellTiter-Blue reagent based […] assay; type: functional; outline: as §2
PC-3 = experiment: Cytotoxicity against human PC-3 cells assessed as reduction in cell viability incubated for 48 hrs by CellTiter-Blue reagent based […] assay; type: functional; conditions: PC-3, 48 h; outline: as §2
CD99 antigen [11] = biological target: T1, CD99 antigen (Homo sapiens, UniProt P14209); experiment: Binding affinity to N-terminal biotin-tagged recombinant human CD99 extracellular domain (23 to 122 residues) expressed in Escherichia coli BL21(DE3) by surface plasmon resonance analysis
T1 sequence (P14209 whole entry): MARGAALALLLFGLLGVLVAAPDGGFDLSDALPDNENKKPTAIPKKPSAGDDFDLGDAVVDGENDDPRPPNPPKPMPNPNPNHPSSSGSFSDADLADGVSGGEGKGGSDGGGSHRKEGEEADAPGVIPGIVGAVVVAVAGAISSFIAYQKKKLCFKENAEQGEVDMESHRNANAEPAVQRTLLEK
Outline: (§3)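 Bacterially expressed recombinant CD99 extracellular domain amine-coupled to CM5 chip (10 mM sodium acetate pH 4.0, ~3500 RU). Analytes injected at various concentrations in PBS-P pH 7.4 + 1% DMSO at 50 μL/min. Contact time 60 s, dissociation 300 s, regeneration with 15 s H3PO4 pulse. Duplicate injections; sensorgrams fitted to 1:1 kinetic model.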

[12] = biological target: T2, CD99 antigen (Homo sapiens) (UniProt P14209); experiment: Binding affinity to N-terminal biotin-tagged recombinant human CD99 extracellular domain (23 to 122 residues) expressed in Escherichia coli BL21(DE3) assessed as association rate constant by surface plasmon resonance analysis; outline: as §3
T2 sequence (whole entry): T1 sequence (P14209 whole entry)

CD99 antigen [13] = biological target: T1, CD99 antigen; experiment: Binding affinity to N-terminal biotin-tagged recombinant human CD99 extracellular domain (23 to 122 residues) expressed in Escherichia coli BL21(DE3) assessed as dissociation rate constant by surface plasmon resonance analysis; outline: as §3
TC-32 [14] = experiment: Induction of apoptosis in human TC-32 cells assessed as PARP cleavage at 10 to 40 uM incubated for 48 hrs by western blot analysis; type: functional, cell-based; conditions: dose 10-40 µM
Outline: (§4)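 Cells treated 48 h with three concentrations per agent (0.1, 0.2 or 0.4 μM for one; 10, 20 or 40 μM for another). Total cell lysates immunoblotted for PARP and caspase 3 and their cleaved products. Actin used as loading control and for normalization. ECL signal imaged on PVDF, bands quantified by densitometry.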

TC-32 [15] = experiment: Induction of apoptosis in human TC-32 cells assessed as caspase-3 cleavage at 10 to 40 uM incubated for 48 hrs by western blot analysis; type: functional, cell-based; conditions: dose 10-40 µM; outline: as §4
U2OS [16] = experiment: Induction of apoptosis in human U2OS cells assessed as PARP cleavage at 10 to 40 uM incubated for 48 hrs by western blot analysis; type: functional, cell-based; conditions: dose 10-40 µM; outline: as §4
U2OS [17] = experiment: Induction of apoptosis in human U2OS cells assessed as caspase-3 cleavage at 10 to 40 uM incubated for 48 hrs by western blot analysis; type: functional, cell-based; conditions: dose 10-40 µM; outline: as §4
TC-32 [18] = experiment: Induction of apoptosis in human TC-32 cells assessed as increase in hypodiploid subG1 population at 10 to 40 uM incubated for 48 hrs by propidium iodide staining based flow cytometry; type: functional, cell-based; conditions: dose 10-40 µM
Outline: (§5)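 Treatment same as the apoptosis blots (48 h; 0.1–0.4 μM or 10–40 μM). Adherent cells trypsinized and pooled with floating cells, then washed in PBS. Fixed in ice-cold 70% ethanol 1 h on ice, rehydrated, RNase A 100 μg/mL. Stained with propidium iodide at 50 μg/mL final for 1 h on ice. Sub-G1 fraction read by flow cytometry.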

U2OS [19] = experiment: Induction of apoptosis in human U2OS cells assessed as increase in hypodiploid subG1 population at 10 to 40 uM incubated for 48 hrs by propidium iodide staining based flow cytometry; type: functional, cell-based; conditions: dose 10-40 µM; outline: as §5
TC-32 [20] = experiment: Inhibition of DNA synthesis in human TC-32 cells assessed as induction of DNA damage by measuring gammaH2AX phosphorylation at 20 to 80 uM incubated for 6 hrs by western blot analysis; type: toxicity, cell-based; conditions: tc-32, 6 h, dose 20-80 µM
Outline: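 TC-32 cells treated 6 h at 20, 40 or 80 μM. Total lysates immunoblotted for H2A.X and Ser139-phosphorylated γH2A.X. Actin used as loading control and for normalization. Bands quantified by densitometry.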

Q: Which IC50 [1] does the source give for `Nc1nc(-c2cccnc2)nc2c1ncn2[C@@H]1O[C@H](CO)[C@@H](O)[C@@H]1F` here?
A: 45.1 µM

Q: What about the IC50 (TC-32 [2]) of the same molecule?
A: 58.7 µM

Q: And the IC50 [3]?
A: 19.9 µM

Q: And the IC50 (SAOS-2)?
A: ≥ 400 µM

Q: And the IC50 (U2OS [4])?
A: ≥ 400 µM

Q: What about the IC50 [5] of the same molecule?
A: 60 µM

Q: What about the IC50 [6] of the same molecule?
A: 60 µM

Q: And the IC50 [7]?
A: 60 µM

Q: And the IC50 [8]?
A: 60 µM

Q: And the IC50 (RD)?
A: > 400 µM

Q: And the IC50 (SJRH30)?
A: > 368 µM

Q: And the IC50 (143B)?
A: > 368 µM

Q: And the IC50 (HOS)?
A: > 400 µM

Q: What about the IC50 [9] of the same molecule?
A: > 368 µM

Q: And the IC50 (A 172)?
A: > 400 µM

Q: And the IC50 (U-87 MG)?
A: > 400 µM

Q: And the IC50 (A549)?
A: > 400 µM

Q: And the IC50 at 48 h [10]?
A: > 368 µM

Q: And the IC50 (HeLa)?
A: > 400 µM

Q: What about the IC50 (PC-3) of the same molecule?
A: > 400 µM

Q: And the Kd (CD99 antigen [11])?
A: 1.8 µM

Q: What about the Ka [12] of the same molecule?
A: 335 M⁻¹ s⁻¹

Q: And the Kd (CD99 antigen [13])?
A: 598.2 10^-6/s

Q: And the Activity (TC-32 [14])?
A: Active

Q: What about the Activity (TC-32 [15]) of the same molecule?
A: Active

Q: What about the Activity (U2OS [16]) of the same molecule?
A: inactive

Q: What about the Activity (U2OS [17]) of the same molecule?
A: inactive

Q: What about the Activity (TC-32 [18]) of the same molecule?
A: Active

Q: And the Activity (U2OS [19])?
A: inactive

Q: What about the Activity (TC-32 [20]) of the same molecule?
A: Non-Toxic
